# Screening data: PubChem, several laboratories
# Rows were chosen to be rich in hits. Some 1.9% of all compounds tested hit in one or more screens of this group.
# ROMK primary: modulates human ROMK potassium channel activity | P48048 | Tet-inducible ROMK, thallium flux fluorescence; actives lie on both sides | B-score at 10 µM | 2% of 130,000 active | AID 1918;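 active = signal ratio slope over the read window, or its plate-corrected B-score, at least 3 SD from the plate mean, either direction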;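 also: B-score of the F/F0 ratio slope over 7 to 12 s after thallium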
# Target sequence (P48048 whole entry, looked up): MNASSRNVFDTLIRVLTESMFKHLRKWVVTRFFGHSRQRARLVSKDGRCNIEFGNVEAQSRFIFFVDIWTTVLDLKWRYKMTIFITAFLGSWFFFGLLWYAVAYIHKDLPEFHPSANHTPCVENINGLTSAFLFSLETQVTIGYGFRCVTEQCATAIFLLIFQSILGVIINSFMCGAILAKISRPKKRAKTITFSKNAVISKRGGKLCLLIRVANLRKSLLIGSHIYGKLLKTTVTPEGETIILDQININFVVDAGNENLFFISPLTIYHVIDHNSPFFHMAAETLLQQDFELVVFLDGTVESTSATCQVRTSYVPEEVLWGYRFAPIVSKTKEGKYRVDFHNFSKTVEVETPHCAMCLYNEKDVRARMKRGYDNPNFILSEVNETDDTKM
# b-catenin transl: alters nuclear translocation of beta-catenin in HeLa cells; immunofluorescence imaging; nuclear translocation activity, % at 5 µM; 0.3% of 190,000 active; AID 1665;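 active = nuclear translocation activity above 50% at 5 µM, with a well cell count of 50 or more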;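 also: per-cell ratio of nuclear to cytoplasmic median beta-catenin stain intensity; plate controls were DMSO negative control for no effect and GSK-3 inhibitor IX positive control for full effect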
#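 assay system = human HeLa cells, endogenous beta-catenin | times = compound treatment 24 h, 37°C, 5% CO2 | detection = Anti-beta-catenin immunofluorescence on PFA-fixed, Triton-permeabilized cells, DAPI nuclei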
# MT stabilize HCS: microtubule stabilizers in HeLa cells | % tubulin-high responders, % at 10 µM | AID 2205 | HeLa tubulin immunostaining HCS, 24 h; share of cells brighter than vehicle mean+2SD | 0.83% of 200,000 active;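 active = plate Z-score above 3 for both tubulin-high and condensed-nucleus cell shares, with cell loss under 80%, at 10 µM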;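 also: anti alpha tubulin signal scored within the nucleus-defined area of each cell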
# The depositor's hits bear a star; nt = no result shown.
SMILES,ROMK primary,b-catenin transl,MT stabilize HCS
O=C(c1nn2c(C(F)(F)F)cc(-c3cccs3)nc2c1Br)N1CCCc2ccccc21,0.72,nt,6
CCOC(=O)c1c(C)c(C(=O)Nc2cc(OC)ccc2OC)c(C)n1CC,nt,3,25*
N#CC1=C2SCC(O)(c3ccccc3)N2C(=O)CC1c1ccccc1F (centres undefined),-0.24,nt,47*
O=[N+]([O-])c1cccc(-n2nnnc2CN2CCCC2)c1,0.73,-2,3
CC(=O)Nc1cccc(NC(=O)CSc2ncc(-c3ccc(Cl)cc3)n2Cc2ccco2)c1,-4.6*,nt,6
CN(C)C(=O)c1nc2ccc(Cl)cn2c1CN1CCCC(OCc2cccnc2)C1 (centres undefined),1.4,-1,2
Cc1nn(-c2ccccc2)c(Cl)c1/C=N/NC(=O)C1COc2ccccc2O1 (centres undefined),nt,-2,3
COc1ccc(NC(=O)CN(C)CC(=O)Nc2ccc(Cl)cc2F)cc1,-0.84,-1,2
Cc1c(/C=N/NC(=O)c2ccc3c(c2)OCO3)cnn1C,nt,3,3
COCCNCCCCOc1c(Cl)cc(C)cc1Br,nt,0,2
CCOC(=O)c1cnn(-c2nc(-c3ccc(C)cc3)cs2)c1C(F)(F)F,0.32,-2,29*
Cc1ccc(S(=O)(=O)Nc2ccnc3ccccc23)cc1,-1.8,-3,1
COc1cc(/C=N/Nc2nc(C)nc3c2cnn3-c2ccccc2)ccc1O,-0.16,63*,16*
Cc1ccc(NC(=S)NC(=O)c2ccc(F)cc2)cc1S(=O)(=O)Nc1cccc(Cl)c1,0.62,5,20*
Cc1ccc(C2=[N+]([O-])C3(CCCCC/C3=N\NC(N)=S)N(O)C2(C)C)o1 (centres undefined),-0.072,nt,3
COc1ccc(Nc2nc(C)nc3sc4c(c23)CCC4)cc1O,-0.65,2,21*
Cc1cc(C)cc(N2CC(O)=C(c3nc4ccccc4c(=O)[nH]3)C2=N)c1,nt,7,5
COc1ccccc1NC(=O)CCC(=O)OCc1cccc([N+](=O)[O-])c1,-0.29,-7,7
O=C(COc1ccccc1-c1ccccc1)N/N=C/c1cccnc1,0.096,46,14*
COc1cc(NC(=O)COc2ccc(Cl)cc2)ccc1-c1cc2ccccc2oc1=O,-0.041,-1,24*
Cc1ccc(Nc2nc(-c3ccc(S(=O)(=O)N4CCCC4)cc3)cs2)cc1C,0.39,2,4
Cn1cc(C(=O)C(=O)N2CCCc3ccccc32)c2ccccc21,1.5,1,12*
COc1cc2c3nnc(-c4ccc(F)cc4)c-3cn(Cc3ccccc3F)c2cc1OC,-4*,0,3
O=C(O)c1cnn(-c2nc(-c3ccc(F)cc3)cs2)c1C(F)(F)F,1.1,-2,2
O=C(c1cc2ccccc2o1)N(C1CC1)C1(C(=O)Nc2ccccc2)CCCC1,-0.17,2,2
SMILES,ROMK primary,b-catenin transl,MT stabilize HCS
O=[N+]([O-])c1c(Nc2ccc(O)cc2)cc(N2CCOCC2)c2nonc12,nt,0,2
O=C(NNC1=C(C(=O)C(F)(F)F)CCC1)c1ccc(Cl)cc1,nt,-3,3
O=C(/C=C/c1ccco1)N(c1ccccn1)c1ccccn1,0.85,-1,3
COc1ccccc1N1CCN(C(=O)CSc2ccccc2)CC1,-0.11,nt,2
Cc1ccc(S(=O)(=O)Nc2cccc3ncccc23)cc1,-0.38,0,nt
CCn1nnnc1NCc1cccn1C,1.4,-3,3
C/C(=C1/SC(=S)N(CCC(=O)O)C1=O)c1ccc(O)cc1,nt,nt,3
S=C1NC2(CCCC2)N=C1c1ccccc1,-1.8,-3,2
CCCc1c(C)nn(C(=O)/C(C#N)=N/Nc2ccccc2[N+](=O)[O-])c1C,1.6,2,6
COC(=O)Nc1ccc(S(=O)(=O)N2CCCc3cccc(O)c32)cc1,-0.24,0,2
CC1Cc2ccccc2N1C(=S)NC(=O)c1ccc(Cl)cc1Cl (centres undefined),7.8*,-2,6
COn1c(SCC(N)=O)nc2ccccc2c1=O,nt,-3,8
Cc1ccc(-c2cc(C(=O)N/N=C/c3c[nH]c4ccccc34)[nH]n2)cc1,1.1,12,17*
CC(=O)Nc1ccc(S(=O)(=O)Nc2c(C)nn(-c3ccccc3)c2C)cc1,nt,-4,4
O=S(=O)(/N=C(/Nc1ccc(F)c(F)c1F)c1ccccc1)c1ccccc1,nt,nt,2
COc1ccc(-c2cn3cc(C(F)(F)F)cc(Cl)c3n2)cc1,1.4,6,16*
Cc1ccc(-c2csc3nc4c5ccccc5c(NCCCN(C)C)nn4c(=O)c23)cc1,-0.83,6,77*
CCOc1ccccc1NC(=O)c1cccc(NC(=O)c2ccco2)c1,nt,72*,41*
COc1ccc(OCC(=O)N/N=C(\C)c2cccs2)cc1,nt,1,nt
C=CCn1c(C)cc(C(=O)Cn2ncc(Cl)c(Cl)c2=O)c1C,-2.5,-2,3
O=C(COC(=O)c1ccc2[nH]c3c(c2c1)CCCC3)Nc1ccccc1Cl,-0.22,-3,2
COc1cc(C)c(Cl)cc1S(=O)(=O)n1cnc(C)c1,-0.081,nt,2
CC1(C)Oc2ccc(C(=O)N3CCCC3)cc2N(CC(=O)NCc2ccccc2)C1=O,0.59,-2,5
COC(=O)Cc1c(O)ccn(Cc2ccc(F)cc2)c1=O,1*,0,3
O=C(COc1ccccc1Cl)NCc1ccncc1,nt,2,4
SMILES,ROMK primary,b-catenin transl,MT stabilize HCS
COc1cc(C(=O)N(c2ccc(C)c(C)c2)C2C=CS(=O)(=O)C2)cc(OC)c1OC (centres undefined),0.45,-1,2
O=C(O)/C(=C\C(=O)c1ccccc1)Nc1ccccc1,0.36,0,nt
CC(=O)O[C@@]12CO[C@@H]1C[C@H](O)[C@@]1(C)C(=O)[C@H](O)C3=C(C)[C@@H](OC(=O)[C@H](O)[C@@H](NC(=O)OC(C)(C)C)c4ccccc4)C[C@](O)([C@@H](OC(=O)c4ccccc4)[C@H]21)C3(C)C,nt,77*,nt
CN(CC1CCCO1)S(=O)(=O)c1ccc(C(=O)NCc2ccccc2)cc1 (centres undefined),-0.052,0,2
O=C(Nc1ccc(N2CCOCC2)cc1)c1cccc(S(=O)(=O)N2CCC(Cc3ccccc3)CC2)c1,nt,nt,3
Cc1c(CN(C)C(=O)c2sc3cc(Cl)ccc3c2Cl)cnn1C,nt,2,5
CCOc1ccc(NC(=O)c2ccco2)c([N+](=O)[O-])c1,-0.0049,7,12*
Brc1cc(Cc2nnc(-c3ccccc3)o2)c(Br)s1,nt,2,nt
Cn1c2ccccc2c(=O)c2c(=O)n(Cc3ccco3)c(-c3ccc(C(C)(C)C)cc3)nc21,0.18,0,nt
CC(=O)c1c(C)[nH]c(C(=O)N2CCN(c3ccc(F)cc3)CC2)c1C,nt,nt,4
CN1CCN(c2ccc([N+](=O)[O-])cc2C(=O)c2ccc(Br)cc2)CC1,nt,64*,20*
COc1cccc(-c2cc(-c3cccnc3)nc(N)c2C#N)c1,-0.023,-1,nt
COc1cc(C(=O)NNC(=S)NC(=O)c2ccc(Cl)cc2)cc(OC)c1OC,0.42,nt,6
N#CC1=C2SCC(O)(c3ccccc3)N2C(=O)CC1c1cccs1 (centres undefined),nt,176*,32*
O=c1[nH]c2c(s1)C(c1ccco1)C1C3CCC(C3)C1S2 (centres undefined),-1,-5,2
O=C(N/N=C/c1c[nH]c2ccccc12)c1cc(-c2ccc3ccccc3c2)n[nH]1,nt,80*,26*
COc1ccc(N2CC(C(=O)N/N=C/c3ccc(C)cc3)CC2=O)cc1 (centres undefined),1.2,54*,21
COc1ccc(N(C)S(=O)(=O)c2cccc3cccnc23)c(OC)c1,nt,56*,55*
COc1cc(OC)cc(C(=O)N2CCN(Cc3ccccc3C(F)(F)F)CC2)c1,-1.5,-3,1
